In ChEMBL document CHEMBL3826880, “Synthesis and evaluation of (+)-decursin derivatives as inhibitors of the Wnt/β-catenin pathway” (Bioorg Med Chem Lett, 2016):
Activity calls are given as the source filed them. The calls are words filed in the database; no cut-off is given here.

Legend:
[1] = Inhibition of Wnt/beta-catenin pathway in human HEK293 cells at 20 uM after 15 hrs by TOPflash dual luciferase reporter gene assay; assay type: cell-based
In short: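 HEK293 TOPFlash reporter cells were seeded at 15,000 cells/well in duplicate and grown 24 h. Compounds were then added with Wnt3a-conditioned medium from Wnt3a-secreting L cells (0.22-filtered, two harvests combined); controls ran with or without Wnt3a-CM. After 15 h, dual luciferase activity was read as RLU normalized to cell titer, averaged over three experiments. Single-concentration screen at 20 µM.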

[2] = Antitumor activity against human PC3 cells xenografted in athymic nude mouse at 50 mg/kg, ip administered daily for 5 weeks; assay type: functional; conditions: PC-3, ip, 840 h, read-out: TGI
[3] = Inhibition of Wnt/beta-catenin pathway in human HEK293 cells after 15 hrs by TOPflash dual luciferase reporter gene assay; assay type: cell-based; conditions: HEK293, 15 h
[4] = biological target: T1, Catenin beta-1 (Homo sapiens) (UniProt P35222); test: Downregulation of cytoplasmic beta-catenin levels in human PC3 cells after 15 hrs by Western blot analysis; assay type: cell-based; conditions: PC-3
T1 sequence (whole entry): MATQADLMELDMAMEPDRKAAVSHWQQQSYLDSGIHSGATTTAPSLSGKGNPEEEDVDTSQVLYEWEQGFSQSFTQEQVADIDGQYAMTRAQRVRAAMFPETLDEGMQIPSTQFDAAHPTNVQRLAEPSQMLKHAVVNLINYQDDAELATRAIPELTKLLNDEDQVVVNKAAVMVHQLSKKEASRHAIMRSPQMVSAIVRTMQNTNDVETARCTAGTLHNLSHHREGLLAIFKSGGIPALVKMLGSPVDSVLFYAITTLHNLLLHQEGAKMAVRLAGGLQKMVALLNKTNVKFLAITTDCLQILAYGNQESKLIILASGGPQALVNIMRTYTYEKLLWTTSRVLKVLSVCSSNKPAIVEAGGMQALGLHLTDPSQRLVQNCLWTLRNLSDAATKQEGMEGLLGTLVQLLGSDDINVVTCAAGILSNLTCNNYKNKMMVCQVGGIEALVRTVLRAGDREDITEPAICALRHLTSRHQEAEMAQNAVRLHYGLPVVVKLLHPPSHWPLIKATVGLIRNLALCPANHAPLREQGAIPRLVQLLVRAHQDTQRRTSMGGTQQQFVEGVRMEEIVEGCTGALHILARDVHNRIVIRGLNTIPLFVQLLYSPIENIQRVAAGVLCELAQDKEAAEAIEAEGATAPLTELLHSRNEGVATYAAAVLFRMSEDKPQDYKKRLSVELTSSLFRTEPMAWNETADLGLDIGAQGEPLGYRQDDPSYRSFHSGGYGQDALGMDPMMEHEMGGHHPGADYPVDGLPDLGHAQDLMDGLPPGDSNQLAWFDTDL
In short: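 Cytosolic fractions from PC3 cells (DMEM, 10% FBS) treated with vehicle (DMSO) or compound were western blotted with a β-catenin antibody, then reprobed with anti-actin as the fraction control.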

[5] = Cytotoxicity against human PC3 cells assessed as cell viability after 24 to 48 hrs by cell Titer-Glo assay; assay type: functional, cell-based; conditions: PC-3
In short: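 Androgen-independent PC3 cells in 96-well plates were exposed to varying compound concentrations for 24 h (figure legend) or 48 h (methods note). Viability was measured in triplicate with the CellTiter-Glo luminescent assay.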

[6] = biological target: T1, Catenin beta-1 (Homo sapiens); test: Inhibition of beta-catenin levels in human PC3 cells assessed as downregulation of c-myc levels at 12.5 to 50 uM after 15 hrs by Western blot analysis; assay type: cell-based; conditions: PC-3
In short: (§1)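 PC3 cells were incubated with vehicle (DMSO) or compound for 15 h. Cell extracts were western blotted with anti-cyclin D1 and anti-myc antibodies, then reprobed with anti-actin as the control, with ECL detection.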

[7] = biological target: T1, Catenin beta-1 (Homo sapiens); test: Inhibition of beta-catenin levels in human PC3 cells assessed as downregulation of cyclinD1 levels at 12.5 to 50 uM after 15 hrs by Western blot analysis; assay type: cell-based; conditions: PC-3; in short: as §1
[8] = Inhibition of Wnt/beta-catenin pathway in human HEK293 cells assessed as decrease in Wnt3a-CM-induced beta-catenin response transcription after 15 hrs by TOPflash dual luciferase reporter gene assay; assay type: cell-based; conditions: HEK293, 15 h
[9] = biological target: T1, Catenin beta-1 (Homo sapiens); test: Downregulation of Wnt3a-CM-induced beta-catenin levels in human HEK293 cells at 12.5 to 50 uM after 15 hrs by Western blot analysis; assay type: cell-based
In short: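 HEK293 reporter cells were treated with vehicle (DMSO) or compound in the presence of Wnt3a-CM for 15 h. Cytosolic proteins were western blotted with a β-catenin antibody, then reprobed for actin as the fraction control, with HRP secondary and ECL detection.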

Structure (SMILES)	inhibition [1]	also measured
COc1ccc(/C=C/C(=O)O[C@H]2Cc3cc4ccc(=O)oc4cc3OC2(C)C)cc1	54.8%	–
COc1cccc(CCC(=O)O[C@H]2Cc3cc4ccc(=O)oc4cc3OC2(C)C)c1OC	13.5%	–
CC(=O)Oc1ccc(CCC(=O)O[C@H]2Cc3cc4ccc(=O)oc4cc3OC2(C)C)cc1	12%	–
COc1ccc(CCC(=O)O[C@H]2Cc3cc4ccc(=O)oc4cc3OC2(C)C)cc1	41.5%	–
COc1ccc(OC)c(/C=C/C(=O)O[C@H]2Cc3cc4ccc(=O)oc4cc3OC2(C)C)c1	65.3%	–
COc1cccc(/C=C/C(=O)O[C@H]2Cc3cc4ccc(=O)oc4cc3OC2(C)C)c1	87.5%	–
COc1ccc(/C=C/C(=O)O[C@H]2Cc3cc4ccc(=O)oc4cc3OC2(C)C)c(OC)c1	52.8%	–
CC1(C)Oc2cc3oc(=O)ccc3cc2C[C@@H]1OC(=O)/C=C/c1ccc(O)c(O)c1	99.5%	inhibition in vivo at 50 mg/kg [2]: > 80%; IC50 [3]: 12.3 µM
CC(=O)Oc1ccc(CCC(=O)O[C@H]2Cc3cc4ccc(=O)oc4cc3OC2(C)C)cc1OC(C)=O	46.4%	–
CC(=O)Oc1ccccc1/C=C/C(=O)O[C@H]1Cc2cc3ccc(=O)oc3cc2OC1(C)C	95.9%	–
CC1(C)Oc2cc3oc(=O)ccc3cc2C[C@@H]1OC(=O)/C=C/c1cccc(Br)c1	84.8%	–
CC1(C)Oc2cc3oc(=O)ccc3cc2C[C@@H]1OC(=O)/C=C/c1cccc(F)c1	93.6%	–
COc1ccc(/C=C/C(=O)O[C@H]2Cc3cc4ccc(=O)oc4cc3OC2(C)C)cc1OC	42.3%	–
CC1(C)Oc2cc3oc(=O)ccc3cc2C[C@@H]1OC(=O)/C=C/c1ccccc1O	94.2%	–
CC(=O)Oc1cc(/C=C/C(=O)O[C@H]2Cc3cc4ccc(=O)oc4cc3OC2(C)C)cc(OC(C)=O)c1OC(C)=O	67.4%	–
COc1ccc(CCC(=O)O[C@H]2Cc3cc4ccc(=O)oc4cc3OC2(C)C)cc1OC	25.1%	–
CC1(C)Oc2cc3oc(=O)ccc3cc2C[C@@H]1OC(=O)/C=C/c1ccccc1	81.1%	–
COc1ccccc1/C=C/C(=O)O[C@H]1Cc2cc3ccc(=O)oc3cc2OC1(C)C	88.3%	–
COc1cc(/C=C/C(=O)O[C@H]2Cc3cc4ccc(=O)oc4cc3OC2(C)C)cc(OC)c1OC	46.9%	–
CC1(C)Oc2cc3oc(=O)ccc3cc2C[C@@H]1OC(=O)CCc1ccccc1	10.6%	–
CC1(C)Oc2cc3oc(=O)ccc3cc2C[C@@H]1OC(=O)/C=C/c1ccc(Br)cc1	40.1%	–
CC(=O)Oc1cccc(CCC(=O)O[C@H]2Cc3cc4ccc(=O)oc4cc3OC2(C)C)c1OC(C)=O	77.7%	–
COc1ccc(OC)c(CCC(=O)O[C@H]2Cc3cc4ccc(=O)oc4cc3OC2(C)C)c1	19.9%	–

Structure (SMILES)	inhibition [1]	also measured
COc1ccccc1CCC(=O)O[C@H]1Cc2cc3ccc(=O)oc3cc2OC1(C)C	50.4%	–
CC1(C)Oc2cc3oc(=O)ccc3cc2C[C@@H]1OC(=O)CCc1cccc(O)c1O	81.4%	–
CC1(C)Oc2cc3oc(=O)ccc3cc2C[C@@H]1OC(=O)/C=C/c1ccc(O)cc1	78.1%	–
COc1cc(OC)c(OC)cc1/C=C/C(=O)O[C@H]1Cc2cc3ccc(=O)oc3cc2OC1(C)C	59.6%	–
CC1(C)Oc2cc3oc(=O)ccc3cc2C[C@@H]1OC(=O)CCc1cccc(O)c1	42%	–
CC1(C)Oc2cc3oc(=O)ccc3cc2C[C@@H]1OC(=O)CCc1ccc(O)c(O)c1	68%	–
COc1cccc(CCC(=O)O[C@H]2Cc3cc4ccc(=O)oc4cc3OC2(C)C)c1	49.9%	–
CC(C)=CC(=O)O[C@H]1Cc2cc3ccc(=O)oc3cc2OC1(C)C [DECURSIN]	79.4%	IC50 [3]: 176 µM
CC(=O)Oc1ccc(/C=C/C(=O)O[C@H]2Cc3cc4ccc(=O)oc4cc3OC2(C)C)cc1	79.6%	–
COc1cccc(/C=C/C(=O)O[C@H]2Cc3cc4ccc(=O)oc4cc3OC2(C)C)c1OC	57.8%	–
CC(=O)Oc1cccc(/C=C/C(=O)O[C@H]2Cc3cc4ccc(=O)oc4cc3OC2(C)C)c1	97%	Activity [4]: Dose-dependent effect; IC50 [5]: 8.97 µM; inhibition [6]: Active; inhibition [7]: Active; IC50 [8]: 9.85 µM; Activity [9]: Active
CC1(C)Oc2cc3oc(=O)ccc3cc2C[C@@H]1OC(=O)/C=C/c1cc(O)c(O)c(O)c1	75.3%	–
CC1(C)Oc2cc3oc(=O)ccc3cc2C[C@@H]1OC(=O)/C=C/c1ccc([N+](=O)[O-])cc1	34.3%	–
CC1(C)Oc2cc3oc(=O)ccc3cc2C[C@@H]1OC(=O)/C=C/c1cccc(O)c1O	95.7%	–
CC1(C)Oc2cc3oc(=O)ccc3cc2C[C@@H]1OC(=O)/C=C/c1cccc(O)c1	93.3%	–
CC(=O)Oc1ccc(/C=C/C(=O)O[C@H]2Cc3cc4ccc(=O)oc4cc3OC2(C)C)cc1OC(C)=O	94%	–
CC(=O)Oc1cccc(/C=C/C(=O)O[C@H]2Cc3cc4ccc(=O)oc4cc3OC2(C)C)c1OC(C)=O	89.7%	–
CC1(C)Oc2cc3oc(=O)ccc3cc2C[C@@H]1OC(=O)CCc1ccccc1O	10%	–
COc1ccc(CCC(=O)O[C@H]2Cc3cc4ccc(=O)oc4cc3OC2(C)C)c(OC)c1	18.8%	–
CC(=O)Oc1cccc(CCC(=O)O[C@H]2Cc3cc4ccc(=O)oc4cc3OC2(C)C)c1	27.5%	–
CC(=O)Oc1ccccc1CCC(=O)O[C@H]1Cc2cc3ccc(=O)oc3cc2OC1(C)C	23.1%	–
CC1(C)Oc2cc3oc(=O)ccc3cc2C[C@@H]1OC(=O)CCc1ccc(O)cc1	32.8%	–
